The values that follow come from ChEMBL document CHEMBL3112571, “Benzimidazole CB2 agonists: design, synthesis and SAR” (Bioorg Med Chem Lett, 2014).

In general, EC50 refers to the concentration that produces a half-maximal response. What is called Emax is the maximal effect, on the per cent scale that the assay sets. Broadly, the IC50 is the concentration needed to halve the response being measured.

Assay [1] concerns the target T1, Cannabinoid receptor 1 (Homo sapiens, UniProt P21554). In words: Agonist activity at human CB1 receptor expressed in CHO-K1 cells assessed as forskolin-induced cAMP accumulation after 1 hr. In kind it is functional, cell-based. An outline of the steps: (§1)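 CHO-K1 cells (1000/well) expressing human CB1 or CB2 preincubated with compound 15 min at room temperature, then forskolin at EC70 added for a further 30 min at room temperature. cAMP measured by HTRF (d2-cAMP plus anti-cAMP-cryptate, final 1 h room temperature incubation). Values are the average of N = 1 to 3 results.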

In assay [2] the target is T2, Cannabinoid receptor 2 (Homo sapiens, UniProt P34972). In words: Agonist activity at human CB2 receptor expressed in CHO-K1 cells assessed as forskolin-induced cAMP accumulation after 1 hr relative to control. It counts as functional, cell-based. Put shortly:
as §1
On the technique in general: Cyclic AMP is a second messenger, typically raised through Gs and lowered through Gi signalling.

The target of assay [3] is T2, Cannabinoid receptor 2. In words: Agonist activity at human CB2 receptor expressed in CHO-K1 cells assessed as forskolin-induced cAMP accumulation after 1 hr. In kind it is functional, cell-based. An outline of the steps: as §1
The species named for the next assay is Homo sapiens. In words: Selectivity ratio of EC50 for human CB1 receptor to EC50 for human CB2 receptor.
For assay [4], the target named is T1, Cannabinoid receptor 1. The assay can be described thus: Agonist activity at human CB1 receptor expressed in CHO-K1 cells assessed as forskolin-induced cAMP accumulation after 1 hr relative to control. In kind it is functional, cell-based. An outline of the steps:
as §1

T2 sequence (P34972 whole entry): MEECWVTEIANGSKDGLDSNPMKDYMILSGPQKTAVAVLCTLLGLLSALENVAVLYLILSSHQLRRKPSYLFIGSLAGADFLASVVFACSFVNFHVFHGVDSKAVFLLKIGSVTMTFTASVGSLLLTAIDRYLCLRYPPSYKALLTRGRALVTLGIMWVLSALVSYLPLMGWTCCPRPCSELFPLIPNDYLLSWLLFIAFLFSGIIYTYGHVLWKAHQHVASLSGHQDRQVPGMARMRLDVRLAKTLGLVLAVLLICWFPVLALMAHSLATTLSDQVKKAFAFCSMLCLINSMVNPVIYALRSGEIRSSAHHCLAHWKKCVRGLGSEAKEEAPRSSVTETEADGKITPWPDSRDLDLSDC
T1 sequence (P21554 whole entry): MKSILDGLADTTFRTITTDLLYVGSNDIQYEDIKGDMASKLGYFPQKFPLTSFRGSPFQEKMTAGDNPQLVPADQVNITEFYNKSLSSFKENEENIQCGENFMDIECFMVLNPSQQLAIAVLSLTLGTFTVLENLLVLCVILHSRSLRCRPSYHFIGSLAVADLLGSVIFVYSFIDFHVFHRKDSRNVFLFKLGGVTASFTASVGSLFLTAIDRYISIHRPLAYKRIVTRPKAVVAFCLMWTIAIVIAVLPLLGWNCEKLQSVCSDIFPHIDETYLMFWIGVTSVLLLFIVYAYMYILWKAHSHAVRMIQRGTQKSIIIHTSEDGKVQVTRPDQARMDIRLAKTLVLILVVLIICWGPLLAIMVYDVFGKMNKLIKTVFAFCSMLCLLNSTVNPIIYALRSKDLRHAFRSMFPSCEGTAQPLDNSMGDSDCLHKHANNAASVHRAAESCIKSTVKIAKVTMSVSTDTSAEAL

As to `CCn1c(C(=O)NCc2cncnc2)nc2c(-c3ccccc3)cccc21`, the EC50 is > 17000 nM at Cannabinoid receptor 1 [1] and 1100 nM on Cannabinoid receptor 2 [3]. For the same compound, the Emax on Cannabinoid receptor 2 [2] came out at 89%.

As for `O=C(NCC(O)CO)c1nc2c(-c3ccccc3)cccc2[nH]1` (stereo not given), the EC50 at Cannabinoid receptor 1 [1] was > 17000 nM; at Cannabinoid receptor 2 [3], 6.3 nM. In addition, the Emax on Cannabinoid receptor 2 [2] turned out to be 75%.

For `CC(C)(C)CNC(=O)c1nc2c(-c3ccccc3)cccc2[nH]1`, the Ratio EC50 in the assay listed under Homo sapiens was > 1160. The half-maximal effective concentration (EC50) at Cannabinoid receptor 1 [1] was > 17000 nM; on Cannabinoid receptor 2 [3], 14.7 nM. At Cannabinoid receptor 2 [2], the Emax amounted to 95%.

Take `O=C(NC1(CO)CCCCC1)c1nc2c(-c3ccccc3)cccc2[nH]1`: the EC50 was > 17000 nM on Cannabinoid receptor 1 [1] and 236 nM at Cannabinoid receptor 2 [3]. In addition, at Cannabinoid receptor 2 [2], the Emax came out at 82%.

Take `O=C(NC12CC3CC(CC(C3)C1)C2)c1nc2c(-c3ccccc3)cccc2[nH]1`: the Ratio EC50 in the assay listed under Homo sapiens came out at 65. Moreover, the values for the 50% effective concentration (EC50) on Cannabinoid receptor 1 [1] and at Cannabinoid receptor 2 [3] were 123 nM and 1.9 nM, respectively. Also, the Emax stood at 100% on Cannabinoid receptor 1 [4] and 99% at Cannabinoid receptor 2 [2].

With `O=C(NCC1(CO)CCCCC1)c1nc2c(-c3ccccc3)cccc2[nH]1`, the EC50 at Cannabinoid receptor 1 [1] is > 17000 nM; on Cannabinoid receptor 2 [3], 43 nM. Further, at Cannabinoid receptor 2 [2], the Emax is 92%.

On to `O=C(NCc1ccccc1)c1nc2c(-c3ccccc3)cccc2[nH]1`, for which the EC50 is > 17000 nM on Cannabinoid receptor 1 [1] and 991 nM at Cannabinoid receptor 2 [3]. Also, the Emax at Cannabinoid receptor 2 [2] came to 64%.

Turning to `O=C(NCc1cccc(C(F)(F)F)c1)c1nc2c(-c3ccccc3)cccc2[nH]1`, the results for the half-maximal effective concentration (EC50) at Cannabinoid receptor 1 [1] and on Cannabinoid receptor 2 [3] were > 17000 nM and 256 nM, respectively. Also, at Cannabinoid receptor 2 [2], the Emax is 69%.

As for `CCn1c(C(=O)NCC(C)(C)C)nc2c(-c3ccccc3)cccc21`, the EC50 at Cannabinoid receptor 1 [1] was 913 nM; on Cannabinoid receptor 2 [3] it was 490 nM. Besides, the Emax came out at 87% on Cannabinoid receptor 1 [4] and 67% at Cannabinoid receptor 2 [2].

As to `CCn1c(C(=O)NCC2(CO)CCCC2)nc2c(-c3ccccc3)cccc21`, the values for the EC50 at Cannabinoid receptor 1 [1] and on Cannabinoid receptor 2 [3] were > 17000 nM and 1260 nM, respectively. For the same compound, the Emax on Cannabinoid receptor 2 [2] was 68%.

On to `CCn1c(C(=O)NCc2cccc(Cl)c2)nc2c(-c3ccccc3)cccc21`, for which the Ratio EC50 in the assay filed under Homo sapiens was > 425. Further, the EC50 was > 17000 nM at Cannabinoid receptor 1 [1] and 40 nM at Cannabinoid receptor 2 [3]. Further, the Emax at Cannabinoid receptor 2 [2] came to 87%.

Consider `O=C(NCC1(CO)CCCC1)c1nc2c(-c3ccccc3)cccc2[nH]1`, for which the EC50 at Cannabinoid receptor 1 [1] was > 17000 nM; on Cannabinoid receptor 2 [3], 24.6 nM. For the same compound, the Emax at Cannabinoid receptor 2 [2] was 93%.

Consider `O=C(NCc1ccccc1F)c1nc2c(-c3ccccc3)cccc2[nH]1`, for which the EC50 was > 17000 nM on Cannabinoid receptor 1 [1] and 256 nM at Cannabinoid receptor 2 [3]. In addition, on Cannabinoid receptor 2 [2], the Emax was 49%.

With `O=C(NCc1ncccc1F)c1nc2c(-c3ccccc3)cccc2[nH]1`, the concentration for a half-maximal effect (EC50) was > 17000 nM on Cannabinoid receptor 1 [1] and 1440 nM at Cannabinoid receptor 2 [3]. Besides, the Emax at Cannabinoid receptor 2 [2] is 39%.

As to `CCn1c(C(=O)NCc2ccccc2Cl)nc2c(-c3ccccc3)cccc21`, in the assay listed under Homo sapiens, the Ratio EC50 was determined as 92. The EC50 at Cannabinoid receptor 1 [1] was 913 nM; at Cannabinoid receptor 2 [3] it was 9.9 nM. The Emax came out at 87% on Cannabinoid receptor 1 [4] and 101% at Cannabinoid receptor 2 [2].

With `O=C(NCc1cccc(Cl)c1)c1nc2c(-c3ccccc3)cccc2[nH]1`, the EC50 was > 17000 nM at Cannabinoid receptor 1 [1] and 165 nM at Cannabinoid receptor 2 [3]. Also, the Emax on Cannabinoid receptor 2 [2] stood at 67%.

As for `O=C(NCC1(CO)CCCCC1)c1nc2c(-c3ccccc3)cccc2n1CC(F)(F)F`, the results for the EC50 at Cannabinoid receptor 1 [1] and at Cannabinoid receptor 2 [3] were > 17000 nM and 1970 nM, respectively. Besides, at Cannabinoid receptor 2 [2], the Emax amounted to 45%.

On to `O=C(NCC1(CO)CCCC1)c1nc2c(-c3ccccc3)cccc2n1CC(F)(F)F`, for which the EC50 at Cannabinoid receptor 1 [1] and at Cannabinoid receptor 2 [3] was > 17000 nM each time.

For `O=C(NCc1ccccc1Cl)c1nc2c(-c3ccccc3)cccc2[nH]1`, the EC50 at Cannabinoid receptor 1 [1] is > 17000 nM; at Cannabinoid receptor 2 [3], 443 nM. Also, the maximal response (Emax) on Cannabinoid receptor 2 [2] came to 64%.

For the compound `CCn1c(C(=O)NCc2ccccc2F)nc2c(-c3ccccc3)cccc21`, the concentration for a half-maximal effect (EC50) is > 17000 nM on Cannabinoid receptor 1 [1] and 45 nM at Cannabinoid receptor 2 [3]. Moreover, the Emax at Cannabinoid receptor 2 [2] is 98%.

As to `CCn1c(C(=O)NCc2ccc(C#N)cc2)nc2c(-c3ccccc3)cccc21`, the EC50 at Cannabinoid receptor 1 [1] was > 17000 nM; on Cannabinoid receptor 2 [3] it was 84 nM. Moreover, the Emax at Cannabinoid receptor 2 [2] turned out to be 99%.

Turning to `CC(C)(C)CNC(=O)c1nc2c(-c3ccccc3)cccc2n1CC(F)(F)F`, the concentration for a half-maximal effect (EC50) at Cannabinoid receptor 1 [1] and at Cannabinoid receptor 2 [3] was > 17000 nM throughout.

As for `O=C(NC12CC3CC(CC(C3)C1)C2)c1nc(C(O)c2cccnc2)c2ccccn12` (racemic), the IC50 on Cannabinoid receptor 1 [1] was found to be 3880 nM; on Cannabinoid receptor 2 [3], 4.5 nM. For the same compound, the Activity amounted to 82% on Cannabinoid receptor 1 [4] and 88% on Cannabinoid receptor 2 [2].
